Measured values gathered from unrelated publications.
Lines come from different studies, so protocols differ.
Observed: cell growth or viability

SMILES | cell line | assay | setting | endpoint | result
c1cc2cc(CNCC3(N4CCCC4)COC3)ccc2[nH]1 | GBM6 |  | 30 µM, 48 h | viability | 101%
C=CC(=O)N1CCC[C@@H](n2nc(-c3ccc(Oc4ccccc4)cc3)c3c(N)ncnc32)C1 | KARPAS-422 | ATP luminescence | 72 h | GI50 | 21.6 µM
COc1c(OCCCN2CCOCC2)ccc2c1N=C(NC(=O)c1sc(C)nc1C)N1CCN=C21 | KPL4 |  |  | EC50 | 0.086 µM
CCC(=O)Nc1cc(Nc2nc(N3CCc4sccc4C3)c3cccnc3n2)c(OC)cc1N1CCN(CC)CC1 | NCI-H1975 | MTT |  | IC50 | 0.198 µM
Cc1[nH]c(C)c(-c2ccc(OCCSc3ccncc3)cc2)c(=O)c1Br | HEK293 |  |  | IC50 | > 10 µM
Cn1cc(-c2cc(N3CCCCS3(=O)=O)ccc2Oc2ccc(F)cc2F)c2c(F)c[nH]c2c1=O | TMD8 | CCK-8 | 72 h | GI50 | 0.0093 µM
COc1ccc(-c2ccc(-c3ccc(C(=N)N)nc3)s2)cc1Cl | SF-539 | SRB |  | GI50 | 1.74 µM
CC(=O)c1c(C)c2cnc(Nc3ccc(N4CCNCC4)cn3)nc2n(C2CCCC2)c1=O | HCC1428 | resazurin |  | GI50 | 0.6 µM
Cc1cc(=O)c(-c2ccc(Oc3cccc(OC(F)(F)F)c3)cc2)c(C)[nH]1 | HEK293 |  |  | IC50 | > 10 µM
COc1cc(-c2ccc(-c3ccc(C(=N)N)nc3)s2)cc(OC)c1OC | SK-MEL-28 | SRB |  | GI50 | 1.62 µM
CCC(=O)Nc1cc(Nc2nc(N3CCOCC3)c3sccc3n2)c(OC)cc1N(C)CCN(C)C | NCI-H1975 | MTT |  | IC50 | > 50 µM
c1cc2c(cc1CNCC1(N3CCCC3)COC1)OCCO2 | T98G |  | 30 µM, 48 h | viability | 97.2%
Cc1cc(=O)c(-c2ccc(Oc3ccc(Cl)cc3Cl)cc2)c(C)[nH]1 | HEK293 |  |  | IC50 | > 10 µM
COc1cc(N(C)CCN(C)C)c(NC(=O)/C=C/C(C)C)cc1Nc1nc(N2CCc3sccc3C2)c2sccc2n1 | NCI-H1975 | MTT |  | IC50 | 15.6 µM
COc1ccc(-c2ccc(-c3ccc(C(=N)N)nc3)s2)cc1 | SK-MEL-28 | SRB |  | GI50 | 1.75 µM
COc1cccc(Oc2ccccc2NC(=O)CNC(=O)c2cccc3ccccc23)c1 | SK-MEL-28 | SRB | 48 h | GI50 | 4.37 µM
C=CC(=O)N1CCC[C@@H](n2nc(-c3ccc(Oc4ccccc4)cc3)c3c(N)ncnc32)C1 | Rec1 | ATP luminescence | 72 h | GI50 | 3.3 µM
CCC(=O)Nc1cc(Nc2nc(N3CCc4sccc4C3)c3cccnc3n2)c(OC)cc1N1CCOCC1 | NCI-H1975 | MTT |  | IC50 | 1.9 µM

SMILES | cell line | assay | setting | endpoint | result
O=C(c1cc(-c2ccco2)[nH]n1)N1CCN(S(=O)(=O)c2ccc(Br)cc2)CC1 | HEK293 |  |  | IC50 | > 10 µM
c1ccc(-c2ccc(CNCC3(N4CCCC4)COC3)s2)cc1 | GBM6 |  | 30 µM, 48 h | viability | 52.6%
CCCCCCCc1ccc(-c2c(C)[nH]c(C)c(Cl)c2=O)cn1 | HEK293 |  |  | IC50 | > 10 µM
c1ccc(-c2ccc(CNCC3(N4CCCC4)COC3)o2)cc1 | GBM6 |  | 30 µM, 48 h | viability | 80.5%
C/C=C/C(=O)Nc1cc(Nc2nc(Nc3cnn(C)c3)c3sccc3n2)c(OC)cc1N(C)CCN(C)C | NCI-H1975 | MTT |  | IC50 | 3.07 µM
CCCc1n(Cc2ccc3ccccc3n2)cc[n+]1Cc1ccc2ccccc2n1 | NCI-H322M | SRB |  | TGI | 41.9 µM
Cc1cccc2cc(CNCC3(N4CCCC4)COC3)cnc12 | GBM6 |  | 30 µM, 48 h | viability | 104%
Cc1cc(=O)c2cc(-c3ccc(OC(F)(F)F)cc3)ccc2[nH]1 | HEK293 |  |  | IC50 | > 10 µM
Fc1ccc2[nH]cc(CNCC3(N4CCC(F)C4)COC3)c2c1 (centres unmarked) | T98G |  | 30 µM, 48 h | viability | 75.2%
CCN(c1cc(-c2ccc(CN3CCOCC3)cc2)cc(C(=O)NCc2c(C)cc(C)[nH]c2=O)c1C)C1CCOCC1 | KARPAS-422 |  | 8 days | GI50 | 0.25 µM
C=CC(=O)Nc1cc(Nc2nc(N3CCc4sccc4C3)c3sccc3n2)c(OC)cc1N1CCN(C)CC1 | NCI-H1975 | MTT |  | IC50 | 6.65 µM
O=C(c1cc(-c2ccccc2O)on1)N1CCN(C(c2ccccc2)c2ccccc2)CC1 | HEK293 |  |  | IC50 | > 10 µM
Fc1ccc2c(CNCC3(N4CCC(F)C4)COC3)c[nH]c2c1 (centres unmarked) | T98G |  | 30 µM, 48 h | viability | 96.4%
Cc1n(Cc2ccc3ccccc3n2)cc[n+]1Cc1ccc2ccccc2c1 | NCI-H322M | SRB |  | TGI | 14.7 µM
FC1CCN(C2(CNCc3ccc(-c4ccccc4)o3)COC2)C1 (centres unmarked) | T98G |  | 30 µM, 48 h | viability | 96.4%
CCOC(=O)c1cn(CC)c2cc(OCc3ccccc3)ccc2c1=O | HEK293 |  |  | IC50 | > 10 µM
C=CC(=O)Nc1cccc(Oc2nc(Nc3ccc(N4CCN(C)CC4)cc3)nc3ccsc23)c1 | NCI-H1975 | MTT |  | IC50 | 0.458 µM
